Tests used:
[1] = test system: Human immunodeficiency virus 1; assay: Antiviral activity against Human immunodeficiency virus 1 3B infected in human MT2 cells assessed as protection against viral infection by MTT assay; format: functional, organism-based
Summary of the method: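 HIV-1 (IIIB or variant strains) infected into MT-2 human T-cells. The MTT colorimetric read-out measured cell viability. […] Antiviral curves used triplicate samples at each concentration, and a cytotoxicity (CC50) curve on MT-2 growth was run at the same time.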

[2] = test system: Human immunodeficiency virus 1; assay: Ratio of EC50 for Human immunodeficiency virus 1 NL4.3 reverse transcriptase K103N and Y181C double mutant to EC50 for Human immunodeficiency virus 1 NL4.3 expressing wild type reverse transcriptase; format: functional
[3] = test system: Human immunodeficiency virus 1; assay: Antiviral activity against Human immunodeficiency virus 1 NL4.3 infected in human MT2 cells assessed as inhibition of viral infection; format: functional, organism-based; details: Human immunodeficiency virus 1, NL4.3, MT2
Summary of the method: (§1)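 HIV-1 (IIIB or variant strains) infected into MT-2 human T-cells. The MTT colorimetric read-out measured cell viability. Antiviral curves used triplicate samples at each concentration, and a cytotoxicity (CC50) curve on MT-2 growth was run at the same time.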

[4] = test system: Human immunodeficiency virus 1; assay: Ratio of EC50 for Human immunodeficiency virus 1 NL4.3 reverse transcriptase Y181C mutant to EC50 for Human immunodeficiency virus 1 NL4.3 expressing wild type reverse transcriptase; format: functional
[5] = test system: Human immunodeficiency virus 1; assay: Antiviral activity against Human immunodeficiency virus 1 NL4.3 reverse transcriptase K103N and Y181C double mutant infected in human MT2 cells assessed as inhibition of viral infection; format: functional, organism-based; details: Human immunodeficiency virus 1, NL4.3, MT2; summary of the method: as §1
MT2 [6] = assay: Cytotoxicity against human MT2 cells infected with HIV1 3B by MTT assay; format: cell-based
MT2 [7] = assay: (§2) Cytotoxicity against human MT2 cells infected with HIV1 NL4.3 by MTT assay; format: cell-based; details: mt2
[8] = test system: Human immunodeficiency virus 1; assay: Antiviral activity against Human immunodeficiency virus 1 NL4.3 reverse transcriptase Y181C mutant infected in human MT2 cells assessed as inhibition of viral infection; format: functional, organism-based; details: Human immunodeficiency virus 1, NL4.3, MT2; summary of the method: as §1
[9] = test system: Human immunodeficiency virus 1; assay: Antiviral activity against Human immunodeficiency virus 1 NL4.3 reverse transcriptase Y181C mutant infected in human MT4 cells assessed as inhibition of viral infection; format: functional, organism-based; details: Human immunodeficiency virus 1, NL4.3, MT4
[10] = test system: Human immunodeficiency virus 1; assay: Antiviral activity against Human immunodeficiency virus 1 NL4.3 infected in human MT4 cells assessed as inhibition of viral infection; format: functional, organism-based; details: Human immunodeficiency virus 1, NL4.3, MT4
[11] = test system: Human immunodeficiency virus 1; assay: Antiviral activity against Human immunodeficiency virus 1 NL4.3 reverse transcriptase K103N and Y181C double mutant infected in human MT4 cells assessed as inhibition of viral infection; format: functional, organism-based; details: Human immunodeficiency virus 1, NL4.3, MT4
[12] = as §2; format: cell-based; details: MT2 cells infected with HIV1 NL4.3
[13] = Cytotoxicity against human MT4 cells infected with HIV1 NL4.3 by MTT assay; format: cell-based

Structure (SMILES) | EC50 [1] [nM] | EC50 [3] [nM] | EC50 [5] [nM] | CC50 (MT2 [6]) [µM] | CC50 (MT2 [7]) [µM] | EC50 [8] [nM] | also measured
N#Cc1cc(Cl)cc(Oc2ccc(Cl)cc2OCCn2cc(Cl)c(=O)[nH]c2=O)c1 | 17 | 17 | 570 | 31 | 21 | 240 | Ratio EC50 [2]: 34; Ratio EC50 [4]: 14
N#Cc1cc(Cl)cc(Oc2ccc(C#N)cc2OCCn2ccc(=O)[nH]c2=O)c1 | 6000 |  |  | > 100 |  |  | 
N#Cc1cc(Cl)cc(Oc2ccc(C#N)cc2OCCn2cc(Cl)c(=O)[nH]c2=O)c1 | 5300 |  |  | 94 |  |  | 
N#Cc1ccc(Oc2ccccc2Cl)c(OCCn2ccc(=O)[nH]c2=O)c1 | 270 |  |  | > 100 |  |  | 
N#Cc1ccc(Oc2cc(Cl)ccc2Cl)c(OCCn2ccc(=O)[nH]c2=O)c1 | 43 | 43 | 2800 | 71 | 59 | 920 | 
N#Cc1ccc(Oc2cc(Cl)cc(Cl)c2)c(OCCn2ccc(=O)[nH]c2=O)c1 | 20 | 20 | > 43000 | > 100 | > 61 | 800 | 
N#C/C=C/c1cccc(Oc2ccc(C#N)cc2OCCn2ccc(=O)[nH]c2=O)c1 | 15 | 15 | 8000 | > 100 | > 90 | 980 | 
N#C/C=C/c1cccc(Oc2ccc(Cl)cc2OCCn2ccc(=O)[nH]c2=O)c1 | 5 | 5 | 1600 | 19 | 22 | 370 | 
N#C/C=C/c1cc(Cl)cc(Oc2ccc(Cl)cc2OCCn2ccc(=O)[nH]c2=O)c1 | 0.055 | 0.055 | 220 | 10 | 10 | 49 | 
N#C/C=C/c1cc(F)cc(Oc2ccc(Cl)cc2OCCn2ccc(=O)[nH]c2=O)c1 | 3.2 | 3.2 | 900 | 48 | 48 | 150 | 
N#C/C=C/c1cc(F)cc(Oc2ccc(F)cc2OCCn2ccc(=O)[nH]c2=O)c1 | 0.32 | 0.32 | 85 | 45 | 45 | 16 | 
CNc1ccc(Oc2cc(Cl)cc(/C=C/C#N)c2)c(OCCn2ccc(=O)[nH]c2=O)c1 | 20 | 20 |  | 30 | 30 | 2800 | 
N#Cc1cc(F)c(Oc2ccccc2Cl)c(OCCn2ccc(=O)[nH]c2=O)c1 | 160 |  |  | > 100 |  |  | 
COCCOc1cccc(Oc2ccc(C#N)cc2OCCn2ccc(=O)[nH]c2=O)c1 | 540 |  |  | > 100 |  |  | 
N#Cc1ccc(Oc2cccc(OCCCO)c2)c(OCCn2ccc(=O)[nH]c2=O)c1 | 1800 |  |  | > 100 |  |  | 
Cc1cc(C)cc(Oc2c(CSCc3ccco3)c(C)[nH]c(=O)c2I)c1 |  | 1 |  |  |  |  | 
O=C1Nc2ccc(Cl)cc2[C@@](C#CC2CC2)(C(F)(F)F)O1 [EFAVIRENZ] |  |  |  |  |  |  | EC50 [9]: 2 nM; EC50 [10]: 1.4 nM; EC50 [11]: 37 nM
Cc1cc(C#N)cc(C)c1Oc1nc(Nc2ccc(C#N)cc2)nc(N)c1Br [ETRAVIRINE] |  |  |  |  |  |  | EC50 [9]: 7 nM; EC50 [11]: 4 nM
Cc1ccnc2c1NC(=O)c1cccnc1N2C1CC1 [NEVIRAPINE] |  |  | > 100000 |  |  | > 100000 | EC50 [9]: > 10000 nM; EC50 [10]: 81 nM; EC50 [11]: > 10000 nM; CC50 [12]: > 100 µM
Cc1cc(/C=C/C#N)cc(C)c1Nc1ccnc(Nc2ccc(C#N)cc2)n1 [RILPIVIRINE] |  |  |  |  | > 1 |  | EC50 [10]: 0.4 nM; CC50 [13]: 8 µM; EC50 [11]: 1 nM

Source: ChEMBL document CHEMBL1921799, “Computationally-guided optimization of a docking hit to yield catechol diethers as potent anti-HIV agents” (J Med Chem, 2011)
